9 compounds from PMC11397428 (Science Advances, 2024) can be followed below.

Converted amounts (≈) assume the structure as drawn. Where a SMILES comes first, the peptide text is derived from it. The star is where a group is joined. Phenylacetyl(4-Ph) = O=C(Cc1ccc(-c2ccccc2)cc1)* A value given as a limit tells only on which side of the number the result lay.

For series [1], the system named is bone marrow–derived macrophages (BMDMs). The series can be described thus: M2 macrophage polarization of BMDMs, CD206/CD86 flow cytometry. The format is cell-based, mouse. The note with it: M1 positive control LPS 10 ng ml^−1 and IFN-γ 20 ng ml^−1. For orientation: In flow cytometry, cells or beads pass a laser one at a time.
Series [2] relates to red blood cells (RBCs). The series can be described thus: Hemolysis assay. The format is cell-based, New Zealand rabbit. The note with it: 3 hours, 37°C, PBS; for hemolytic activity: 256 μM, n = 9. A digest of the protocol:
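Freshly drawn rabbit blood diluted tenfold in PBS. RBCs pelleted and washed eight times with PBS. Peptide stocks made in PBS at 512 μM and diluted twofold six times. RBCs incubated with peptide for 3 hours at 37°C; 1% Triton X-100 as positive control, PBS as negative control. Samples spun at 10,000 rpm for 10 min; hemolysis calculated from supernatant absorbance at 570 nm.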

In series [3] the test system is human bronchial epithelial cells (BEAS-2B). The series can be described thus: Cytocompatibility, MTT assay. The note with it: 24-hour coincubation. The format is cell-based. The method, boiled down: (§1)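 Cell lines grown with 10% FBS and 1% penicillin-streptomycin. Seeded at 1 × 10^4 cells per well and allowed 24 hours to attach. Medium then replaced with fresh medium containing test peptide at a range of concentrations. Viability read by MTT after 24 hours of co-incubation.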
For orientation: Tetrazolium assays rely on reduction of a dye to a coloured formazan, in cell work by metabolically active cells.

In series [4] the test system is human embryonic kidney (HEK) 293T. Nature of the series: Cytocompatibility, MTT assay. The format is cell-based. The note with it: 24 h, n = 9. The method, boiled down: as §1
Series [5] has as its system HS-5 (human marrow stromal cells). The series can be described thus: Cytocompatibility, MTT assay. The format is cell-based. The note with it: 24 h, n = 9. The method, boiled down:
as §1

The test system of series [6] is RAW264.7. The series can be described thus: Cytocompatibility, MTT assay. The format is cell-based, murine. The note with it: 24 h, n = 9. The method, boiled down:
as §1

Series [7] has as its system DC2.4. Nature of the series: Cytocompatibility, MTT assay. The format is cell-based, murine. The note with it: 24 h, n = 9. A digest of the protocol: as §1
Series [8] relates to multidrug-resistant Escherichia coli (MRE). Nature of the series: MIC against MRE. The note with it: n = 3 biologically replicates. The format is cell-based.
The nature of series [9]: Pharmacokinetic study of SPRAY-BLKR-NPs in ALI mice. The format is in vivo, mouse.
For series [10], the system named is healthy mice. The series can be described thus: Immunomodulation and toxicity in healthy mice. The format is in vivo, mouse.
The subject of series [11] is BMDMs. The series can be described thus: Endocytosis mode of FITC-BLKR with endocytosis inhibitors. The format is cell-based, mouse. The note with it: FITC-BLKR 16 μM, 15 min; EIPA 50 μM, CPZ 40 μM, Filipin III 5 μg ml^−1; n = 3.
Series [12] in a line: Pulmonary biodistribution of FITC-labeled peptide, CLSM. The format is in vivo, mouse. The note with it: 128 μM, 50 μl intratracheal, 1 h. The method, boiled down: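 Acute lung injury induced in BALB/c mice by intratracheal LPS (10 mg kg^−1). FITC-labelled peptide (128 μM, 50 μl) then given intratracheally, n = 3. Lungs taken 1 hour after dosing. Sections stained for CD68 (macrophages) with DAPI counterstain and imaged by confocal microscopy.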

In series [13] the test system is MRE-induced ALI. The series can be described thus: Comparison with ceftazidime in MRE-infected mice. The format is in vivo, mouse. The note with it: ceftazidime/avibactam 32/8 mg kg^−1 subcutaneous every 12 hours; n = 12.

For lipopolysaccharide [LPS], in series [1], the “CD86+ macrophage in the total population” value was “more than 80%”.

As for `CC(C)C[C@H](NC(=O)[C@H](Cc1ccccc1)NC(=O)[C@H](Cc1ccccc1)NC(=O)Cc1ccc(-c2ccccc2)cc1)C(=O)N[C@@H](CCCCN)C(=O)N[C@@H](CCCNC(=N)N)C(=O)N[C@H](C(=O)N[C@@H](Cc1c[nH]c2ccccc12)C(=O)N[C@@H](CCCCN)C(=O)N[C@@H](CCCNC(=N)N)C(=O)O)C(C)C` [BLKR] ({Phenylacetyl(4-Ph)}-FFLKRVWKR-OH), the hemolytic activity entry in series [2] is reported as “no detectable hemolytic activity”. The “cytotoxicity toward BEAS-2B” value in [3] is listed as “no notable cytotoxicity”. The “cytotoxicity, HEK 293T” value in [4] is “no significant cytotoxicity”. The “cytotoxicity, HS-5” value in series [5] is recorded as “no significant cytotoxicity”. The “cytotoxicity, RAW264.7” value in [6] is on record as “no significant cytotoxicity”. Besides, the “cytotoxicity, DC2.4” value in series [7] is “no significant cytotoxicity”. Besides, the “MIC against MRE” value in series [8] came to 16 µM (≈ 23.6 µg/mL). Further, in [9] (ALI mice, single dose 18.42 μg per mouse, 12 hours after administration), the “BLKR left in entire respiratory tract” value was about 10%. Moreover, in series [9] (within 24 hours), the “pulmonary area under the curve relative to kidney” value is reported as over 154.13 times and the “pulmonary area under the curve relative to liver” value was “more than 47.90 times”. Further, the “monocyte infiltration in the alveolar site, histology” value in [10] (128 or 256 μM, 50 μl twice) is recorded as “no monocyte infiltration was observed”. The “inflammatory cell infiltration in lung, histology” value in [10] (512 or 1204 μM) is recorded as “inflammatory cell infiltration occurred in lung”. Besides, the “monocyte percentage in peripheral blood” value in [10] (all the tested concentrations, n = 3) was “no elevation of monocyte percentage”.

Regarding `CCCCC[C@@H](O)[C@H]1C(=O)O[C@H](C)[C@@H](O)/C=C/C=C/C=C/C=C/C=C(\C)[C@@H](O)C[C@H](O)C[C@H](O)C[C@H](O)C[C@H](O)C[C@H](O)C[C@@H]1O` [Filipin III], in series [11], the “loss of BLKR uptake quantified by FITC intensity” value (from here on “loss of BLKR uptake quantified”) came to 43.01%.

Take `CC(C)C[C@H](N)C(=O)N[C@@H](CCCCN)C(=O)N[C@@H](CCCNC(=N)N)C(=O)N[C@H](C(=O)N[C@@H](Cc1c[nH]c2ccccc12)C(=O)N[C@@H](CCCCN)C(=O)N[C@@H](CCCNC(=N)N)C(=O)O)C(C)C` [LKR] (H-LKRVWKR-OH): in series [12], the “accumulation in injured lung tissue” value is reported as “extremely little accumulation”.

As for `CN(C)CCCN1c2ccccc2Sc2ccc(Cl)cc21` [CPZ, chlorpromazine], in [11], the “loss of BLKR uptake quantified” value is 24.47%.

`CC[C@H](C)[C@H](NC(=O)[C@H](CC(C)C)NC(=O)[C@H](CCCNC(=N)N)NC(=O)[C@H](Cc1ccccc1)NC(=O)[C@H](Cc1ccccc1)NC(=O)Cc1ccc(-c2ccccc2)cc1)C(=O)N[C@@H](CCCNC(=N)N)C(=O)N[C@@H](Cc1ccc(O)cc1)C(=O)N[C@@H](CCSC)C(=O)N[C@@H](C)C(=O)N[C@@H](CCCCN)C(=O)O` [BRLI] ({Phenylacetyl(4-Ph)}-FFRLIRYMAK-OH) yielded a hemolysis rate in series [2] (128 μM) of 7.49%.

With `CC(C)(O/N=C(\C(=O)N[C@@H]1C(=O)N2C(C(=O)[O-])=C(C[n+]3ccccc3)CS[C@H]12)c1csc(N)n1)C(=O)O` [Ceftazidime], the 2-day survival rate in [13] is listed as 58.3%.

For `CCN(c1nc(N)c(C(=O)NC(=N)N)nc1Cl)C(C)C` [EIPA, ethyl-isopropyl-amiloride], the “loss of BLKR uptake quantified” value in series [11] was determined as 22.14%.

Regarding `CC[C@H](C)[C@H](NC(=O)[C@H](CCCCN)NC(=O)[C@H](Cc1ccccc1)NC(=O)[C@H](Cc1ccccc1)NC(=O)Cc1ccc(-c2ccccc2)cc1)C(=O)N[C@H](C(=O)N[C@@H](CCCCN)C(=O)N[C@H](C(=O)N[C@@H](C)C(=O)N[C@@H](CCCCN)C(=O)O)C(C)C)[C@@H](C)CC` [BKII] ({Phenylacetyl(4-Ph)}-FFKIIKVAK-OH), the hemolytic activity result in [2] is “no detectable hemolytic activity”. Moreover, the “cytotoxicity toward BEAS-2B” value in [3] is recorded as “no notable cytotoxicity”.
